Test results published in ChEMBL document CHEMBL3526139, “Clinical pharmacokinetics, metabolism, and drug-drug interaction of carfilzomib” (Drug Metab Dispos, 2013).

Legend:
Cytochrome P450 2C19 = Cytochrome P450 2C19 (Homo sapiens, UniProt P33261); assay: Inhibition of CYP2C19 in human liver microsomes using S-mephenytoin as substrate after 5 mins by LC-MS/MS analysis; assay type: ADME
Procedure, shortened: (§1)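 Pooled HLM from 16 donors were incubated at 37°C in duplicate with carfilzomib 0.01–10 µM and probe substrate at about its Km. Substrates were phenacetin, amodiaquine, diclofenac, S-mephenytoin, dextromethorphan, testosterone and midazolam. Protein was 0.1 mg/mL, or 0.05 mg/mL with midazolam. Reactions ran 5 min without preincubation, then were quenched with acetonitrile. Metabolites were measured by LC-MS/MS relative to 0.5% acetonitrile controls.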

[1] = Half life in human patient with relapsed solid tumor at 20 mg/m'2, iv administered on days 1, 2, 8, 9, 15 and 16 of 28-day cycle over 2 to 10 mins measured on day 16 of cycle 1 by LC-MS/MS analysis; assay type: ADME, organism-based; details: in vivo
Procedure, shortened: (§2)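 Patients with relapsed solid tumors (n=3) received carfilzomib IV at 20 mg/m2. Plasma was sampled on Days 1 and 16 of Cycle 1 before dosing, at end of administration, and at 5, 15, 30 min and 1, 2, 4 h after. Samples underwent solid phase extraction and LC-MS/MS with d10-carfilzomib internal standard over 0.100–200 ng/mL. Parameters were derived noncompartmentally (constant IV infusion model) from actual elapsed time from infusion start.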

Cytochrome P450 1A2 = biological target: T1, Cytochrome P450 1A2 (Homo sapiens, UniProt P05177); assay: Decrease in CYP1A2 activity in human hepatocytes assessed as acetaminophenol formation using phenacetin as substrate at 2.5 uM incubated for 3 days prior to substrate challenge for 60 mins by LC-MS/MS analysis; assay type: ADME, cell-based, Hepatocyte; details: 1 h
T1 sequence (P05177 whole entry): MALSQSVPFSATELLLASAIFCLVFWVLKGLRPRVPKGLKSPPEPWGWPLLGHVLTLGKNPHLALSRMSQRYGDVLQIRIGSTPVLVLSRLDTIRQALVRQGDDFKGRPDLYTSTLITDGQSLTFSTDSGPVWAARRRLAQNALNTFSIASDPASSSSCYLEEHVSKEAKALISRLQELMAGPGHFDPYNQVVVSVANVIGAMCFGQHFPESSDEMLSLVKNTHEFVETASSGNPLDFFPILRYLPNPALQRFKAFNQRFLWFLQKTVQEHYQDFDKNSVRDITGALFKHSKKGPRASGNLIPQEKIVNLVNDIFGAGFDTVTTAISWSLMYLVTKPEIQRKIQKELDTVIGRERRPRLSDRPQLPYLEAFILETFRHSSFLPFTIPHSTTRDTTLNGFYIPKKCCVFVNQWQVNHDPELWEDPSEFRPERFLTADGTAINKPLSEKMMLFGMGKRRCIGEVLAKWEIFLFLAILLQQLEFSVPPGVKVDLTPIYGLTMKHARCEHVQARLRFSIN
Procedure, shortened: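 Hepatocytes from 3 donors were plated on collagen I and cultured 2 days, then treated 3 days with carfilzomib (0.1–2.5 µM), 0.08% DMSO, rifampicin 20 µM or β-naphthoflavone 20 µM, renewed daily. Cells were then incubated in serum-free medium in triplicate with testosterone 200 µM (CYP3A, 30 min, 6β-hydroxytestosterone) or phenacetin 100 µM (CYP1A2, 60 min, acetaminophenol). Products were measured by LC-MS/MS and expressed relative to DMSO.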

Cytochrome P450 3A [2] = biological target: T2, Cytochrome P450 3A (Homo sapiens, UniProt P08684+P20815+Q9HB55+P24462); assay: Drug metabolism in pooled human hepatocytes assessed as disapperance rate at 1 uM by LC-MS/MS analysis in presence of 10 uM CYP3A inhibitor ketoconazole; assay type: ADME, cell-based, Hepatocyte
Procedure, shortened: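 Pooled human hepatocytes in suspension (~0.5 x 10^6 viable cells/mL) were incubated with 1 µM carfilzomib at 37°C under 5% CO2, with or without isoform-selective CYP chemical inhibitors. Reactions were quenched with acetonitrile at 0, 15, 30, 60 and 120 min. Carfilzomib was quantified by non-validated LC-MS/MS after protein precipitation.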

Cytochrome P450 3A [3] = biological target: T2, Cytochrome P450 3A; assay: Time-dependent inhibition of CYP3A in human liver microsomes assessed as testosterone 6-hydroxylation using testosterone as substrate by LC-MS/MS analysis in presence of NADPH; assay type: ADME
Procedure, shortened: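 Pooled HLM (16 donors) given carfilzomib 0.01–10 µM in duplicate at 37°C with a 30-min preincubation before probe substrate was added. Substrate was set near Km (testosterone Km 100 µM; midazolam Km 3.8 µM). Protein was 0.1 mg/mL, or 0.05 mg/mL with midazolam. Metabolite formation was read by LC-MS/MS after 5 min and expressed relative to 0.5% acetonitrile controls to give IC50.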

Plasma = assay: Drug metabolism in plasma of iv dosed human patient with relapsed and refractory hematological malignancies assessed as morpholino-hPhe-Leu-Phe-Leu-diol metabolite formation administered on days 1, 2, 8, 9, 15 and 16 of 28-day cycle over 2 to 10 mins by LC-MS/MS analysis; assay type: ADME, organism-based; details: in vivo
CYP1A2 = assay: Decrease in CYP1A2 gene expression in human hepatocytes at 2.5 uM after 3 days by qPCR analysis; assay type: ADME, cell-based, Hepatocyte
Procedure, shortened: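 Hepatocytes were treated 3 days with carfilzomib (0.1–2.5 µM) or 0.08% DMSO, renewed daily. CYP3A mRNA was measured in 3 donors and CYP1A2 mRNA in one additional donor, both by qPCR. Values are triplicate means relative to DMSO.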

[4] = Cmax in human patient with relapsed solid tumor at 20 mg/m'2, iv administered on days 1, 2, 8, 9 15 and 16 of 28-day cycle over 2 to 10 mins measured on day 1 of cycle 1 by LC-MS/MS analysis; assay type: ADME, organism-based; parameters: route intravenous; details: in vivo; procedure, shortened: as §2
Cytochrome P450 2C8 = biological target: T3, Cytochrome P450 2C8 (Homo sapiens, UniProt P10632); assay: Inhibition of CYP2C8 in human liver microsomes using amodiaquine as substrate after 5 mins by LC-MS/MS analysis; assay type: ADME; procedure, shortened: as §1
T3 sequence (P10632 whole entry): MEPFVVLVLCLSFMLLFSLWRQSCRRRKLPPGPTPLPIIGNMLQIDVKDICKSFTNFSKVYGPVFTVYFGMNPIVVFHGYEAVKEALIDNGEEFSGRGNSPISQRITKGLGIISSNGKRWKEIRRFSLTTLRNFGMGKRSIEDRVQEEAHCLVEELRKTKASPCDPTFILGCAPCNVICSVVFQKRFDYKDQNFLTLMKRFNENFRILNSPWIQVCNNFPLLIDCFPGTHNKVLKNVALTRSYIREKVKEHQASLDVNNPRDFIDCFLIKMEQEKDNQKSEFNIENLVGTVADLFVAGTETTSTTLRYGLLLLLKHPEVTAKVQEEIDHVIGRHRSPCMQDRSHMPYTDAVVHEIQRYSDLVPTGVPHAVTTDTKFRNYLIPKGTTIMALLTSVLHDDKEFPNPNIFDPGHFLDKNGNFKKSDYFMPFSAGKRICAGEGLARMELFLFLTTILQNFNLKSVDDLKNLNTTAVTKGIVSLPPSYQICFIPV

CYP3A = CYP3A (Homo sapiens, UniProt P08684+P20815+P24462+Q9HB55); assay: Inhibition of CYP3A in human liver microsomes assessed as substrate metabolite formation using midazolam as substrate measured after 5 mins by LC-MS/MS analysis; assay type: ADME; details: probe midazolam; procedure, shortened: as §1

Chain of Cytochrome P450 2C19 (P33261 whole entry): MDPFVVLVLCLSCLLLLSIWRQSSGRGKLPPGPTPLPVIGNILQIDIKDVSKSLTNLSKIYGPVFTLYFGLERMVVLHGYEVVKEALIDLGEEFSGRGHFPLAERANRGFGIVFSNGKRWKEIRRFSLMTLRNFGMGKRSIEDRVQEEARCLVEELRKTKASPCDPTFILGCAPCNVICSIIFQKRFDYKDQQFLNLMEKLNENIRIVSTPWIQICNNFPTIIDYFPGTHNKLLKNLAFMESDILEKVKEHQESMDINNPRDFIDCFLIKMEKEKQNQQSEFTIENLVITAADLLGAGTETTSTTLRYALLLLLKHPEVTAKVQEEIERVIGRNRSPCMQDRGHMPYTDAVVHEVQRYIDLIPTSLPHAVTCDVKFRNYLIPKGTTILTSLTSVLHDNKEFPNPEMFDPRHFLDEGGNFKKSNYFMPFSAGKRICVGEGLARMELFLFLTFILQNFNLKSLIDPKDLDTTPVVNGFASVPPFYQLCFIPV

CC(C)C[C@H](NC(=O)[C@H](CCc1ccccc1)NC(=O)CN1CCOCC1)C(=O)N[C@@H](Cc1ccccc1)C(=O)N[C@@H](CC(C)C)C(=O)[C@@]1(C)CO1 [CARFILZOMIB]
IC50 (Cytochrome P450 2C19): > 10 µM | half-life [1]: 1.1 h | inhibition (INH) (Cytochrome P450 1A2): Dose-dependent effect | Drug metabolism (Cytochrome P450 3A [2]): 0.012 min⁻¹ | inhibition (INH) (Cytochrome P450 3A [3]): Active | Drug metabolism (Plasma): metabolite_detected | inhibition at 72 h, 2.5 µM (CYP1A2): 40% | Cmax [4]: 2760 ng/mL | IC50 (Cytochrome P450 2C8): > 10 µM | IC50 at 5 min (CYP3A): 1.7 µM
